Type in all cases: physicochemical
Series [1] can be described thus: Dissociation constant, pKa of compound in water by Sirius T3 apparatus based potentiometric titration analysis.
A short description of series [2]: Distribution coefficient, logD of compound at pH 3 by Sirius T3 apparatus based potentiometric titration analysis. The following applies: octanol/water.
Series [3] is described as follows: Distribution coefficient, logD of compound at pH 8 by Sirius T3 apparatus based potentiometric titration analysis. The following applies: octanol/water.
A short description of series [4]: Octanol/water partition coefficient, logP of compound by Sirius T3 apparatus based potentiometric titration analysis. The essentials:
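Measured by potentiometric (pH-metric) titration in an immiscible octanol–water biphasic system on a Sirius T3. Run at 25 °C at constant ionic strength (0.15 M KCl), using the pKa values determined earlier on the same instrument. Samples came from 50 mM DMSO stocks.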

Series [5] in a line: Dissociation constant, pKa of compound in DMSO by Sirius T3 apparatus based potentiometric titration analysis.
Series [6] in a line: Dissociation constant, pKa of compound measured under acidic conditions by Sirius T3 apparatus based potentiometric titration analysis.

A value given as a limit tells only on which side of the number the result lay.

In series [1], `Cc1cccc(C(N)=O)c1` had a pKa greater than 12.
As a reminder, the logD is lipophilicity at a set pH, counting ionised and neutral species. One may read the logP as a log measure of how a compound divides between an organic and an aqueous phase. Low readings indicate a more hydrophilic compound, high ones a more lipophilic compound. For the compound `Cc1cccc(CC(=O)O)c1`, the logD was 1.35 in series [2] and -0.7 in series [3]. Besides, the pKa in series [1] is 4.13. This compound also gave a logP in series [4] of 1.98.
Regarding `Cc1cccc(-c2nnn[nH]2)c1`, the figures for the logD in series [2] and in series [3] were 1.1 and -0.95, respectively. Further, the pKa in series [5] was determined as 4.07. Besides, the logP in series [4] is 1.75.
The matching figures for `Cc1cccc(C2=C(O)COC2=O)c1`: 1.26, -0.87, 2.95 and 2.32.
On to `Cc1cccc(C/C(N)=N/O)c1`, for which the pKa in series [6] was 5.27; in series [1] it was greater than 12.
`Cc1cccc(/C(N)=N/O)c1`: the pKa in series [6] was 4.97; in series [1], greater than 12.
Take `Cc1cccc(-c2noc(S)n2)c1`: the logD in series [2] was 1.44; in series [3], -0.7. In series [5], this compound registered a pKa of 2.64. Also, the logP in series [4] worked out at 2.65.
The matching figures for `Cc1cccc(CC(=O)NS(C)(=O)=O)c1`: 0.44, -1.58, 4.63 and 0.97.
On the same counts, the results for `Cc1cccc(Cc2noc(S)n2)c1` are 1.42, -0.7, 3.19 and 2.39.
With `Cc1cccc(CC(N)=O)c1`, the pKa in series [1] was greater than 12.
Take `Cc1cccc(Cc2nsc(O)n2)c1`: the logD in series [2] is 2.02; in series [3] it was 0.42. Also, the pKa in series [5] is 6.35. For the same compound, the logP in series [4] came out at 2.15.
On the same counts, the results for `Cc1cccc(-c2nsc(O)n2)c1` are 2.04, 0.34, 5.99 and 2.22.
Take `Cc1cccc(Cc2noc(O)n2)c1`: the logD was 1.39 in series [2] and -0.42 in series [3]. The pKa in series [1] is 5.59. In addition, the logP in series [4] stood at 1.63.
As to `Cc1cccc(-c2noc(O)n2)c1`, the logD was 0.8 in series [2] and -1.11 in series [3]. Further, the pKa in series [1] came to 5.12. The compound also registered a logP in series [4] of 1.14.
`Cc1cccc(Cc2nnn[nH]2)c1`: the logD is 1.07 in series [2] and -0.96 in series [3]. The same compound displayed a pKa in series [5] of 4.73. Moreover, the logP in series [4] came to 1.51.
As to `Cc1cccc(C(=O)O)c1`, the pKa in series [1] was 3.99.

Source of the values: ChEMBL document CHEMBL4699541, “Fragment based drug design and diversity-oriented synthesis of carboxylic acid isosteres” (Bioorg Med Chem, 2020).
